According to ChEMBL document CHEMBL4831507, “Development of FABP4/5 inhibitors with potential therapeutic effect on type 2 Diabetes Mellitus” (Eur J Med Chem, 2021):
Active and inactive are the calls of the source. No cut-off for these calls is given here.

Legend:
[1] = target: T1, Fatty acid-binding protein, adipocyte (Homo sapiens, UniProt P15090); experiment: Displacement of 1,8-ANS from FABP4 (unknown origin) at 25 uM incubated for 3 mins by fluorescence based analysis relative to control
Procedure, shortened: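 Single-concentration percent inhibition in the 1,8-ANS displacement assay with FABP4. Compound incubated with protein and probe in phosphate buffer for 3 min at room temperature; fluorescence read at ex 370/em 470 nm.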
Target sequence in this assay (P15090 2-132 limits assumed): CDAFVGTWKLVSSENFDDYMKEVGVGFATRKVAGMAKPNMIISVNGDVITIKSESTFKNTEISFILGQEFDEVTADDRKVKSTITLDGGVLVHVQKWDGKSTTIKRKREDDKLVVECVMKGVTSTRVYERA

[2] = target: T1, Fatty acid-binding protein, adipocyte; experiment: Displacement of 1,8-ANS from FABP4 (unknown origin) incubated for 3 mins by fluorescence based analysis
Procedure, shortened: (§1)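 1,8-ANS displacement using purified recombinant FABP3, FABP4 or FABP5. Compound incubated with protein and 1,8-ANS in phosphate buffer for 3 min at room temperature. Fluorescence read at ex 370/em 470 nm. IC50 by nonlinear regression, mean ± SD of three independent experiments.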
Target sequence in this assay (P15090 whole entry): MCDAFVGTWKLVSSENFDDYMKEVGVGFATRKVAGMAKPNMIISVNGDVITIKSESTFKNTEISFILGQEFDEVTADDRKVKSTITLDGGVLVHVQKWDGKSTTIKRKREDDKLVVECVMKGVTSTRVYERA

[3] = target: T2, Fatty acid-binding protein 5 (Homo sapiens, UniProt Q01469); experiment: Displacement of 1,8-ANS from FABP5 (unknown origin) incubated for 3 mins by fluorescence based analysis
T2 sequence (Q01469 whole entry): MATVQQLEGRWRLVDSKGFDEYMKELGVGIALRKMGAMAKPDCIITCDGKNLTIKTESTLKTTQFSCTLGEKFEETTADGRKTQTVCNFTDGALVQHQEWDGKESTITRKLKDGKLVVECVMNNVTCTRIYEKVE

[4] = target: Fatty acid-binding protein, heart (Homo sapiens, UniProt P05413); experiment: Displacement of 1,8-ANS from FABP3 (unknown origin) incubated for 3 mins by fluorescence based analysis; procedure, shortened: as §1
Sequence of Fatty acid-binding protein, heart (P05413 whole entry): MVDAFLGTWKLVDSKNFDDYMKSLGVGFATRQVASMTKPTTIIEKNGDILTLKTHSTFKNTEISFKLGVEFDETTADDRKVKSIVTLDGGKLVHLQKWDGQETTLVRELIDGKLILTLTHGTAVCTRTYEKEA

Homo sapiens [5] = organism: Homo sapiens; experiment: Selectivity ratio of IC50 for FABP3 (unknown origin) to IC50 for FABP4 (unknown origin); procedure, shortened: as §1
Homo sapiens [6] = organism: Homo sapiens; experiment: Selectivity ratio of IC50 for FABP3 (unknown origin) to IC50 for FABP5 (unknown origin); procedure, shortened: as §1
[7] = Metabolic stability in mouse liver microsomes assessed as half life at 0.1 uM preincubated for 10 mins followed by NADPH addition and measured for 60 mins by LC-MS/MS analysis; type: ADME, Microsome; settings: time 70 min
Procedure, shortened: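 Mouse liver microsomes 0.33 mg/mL in 0.1 M Tris pH 7.4 with 5 mM MgCl₂, 0.01% DMSO and 0.005% BSA. Compound final […]. Preincubated 10 min at 37 °C; reaction started with 1 mM NADPH. Samples at 0, 7, 17, 30 and 60 min quenched with cold methanol, then analysed by LC-MS/MS.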

[8] = Half life in ICR mouse at 3 mg/kg, po measured for 24 hrs by LC-MS/MS analysis; type: ADME, organism-based; settings: in vivo
Procedure, shortened: (§2)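 Male ICR mice, 20-25 g, three per group. Oral dose 3 mg/kg in PBS with 5% DMSO and 0.5% HPMC; iv dose 1 mg/kg in DMSO/EtOH/PEG300/NaCl (5/5/40/50). Blood sampled at 0.25, 0.5, 1, 2, 4, 8 and 24 h. Plasma drug measured by LC-MS/MS. Mean ± SEM, n = 3.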

[9] = Half life in ICR mouse at 1 mg/kg, iv measured for 24 hrs by LC-MS/MS analysis; type: ADME, organism-based; settings: in vivo; procedure, shortened: as §2
[10] = Cmax in ICR mouse at 3 mg/kg, po and 1 mg/kg, iv measured for 24 hrs by LC-MS/MS analysis; type: ADME, organism-based; design: time 24 hrs, dose 3 mg/kg; settings: in vivo; procedure, shortened: as §2
[11] = AUC in ICR mouse at 3 mg/kg, po measured for 24 hrs by LC-MS/MS analysis; type: ADME, organism-based; design: dose 3 mg/kg, time 24 hrs; settings: in vivo; procedure, shortened: as §2
[12] = AUC in ICR mouse at 1 mg/kg, iv measured for 24 hrs by LC-MS/MS analysis; type: ADME, organism-based; design: dose 1 mg/kg, time 24 hrs; settings: in vivo; procedure, shortened: as §2
[13] = Clearance in ICR mouse at 3 mg/kg, po and 1 mg/kg, iv measured for 24 hrs by LC-MS/MS analysis; type: ADME, organism-based; settings: in vivo; procedure, shortened: as §2
[14] = Oral bioavailability in ICR mouse at 3 mg/kg measured for 24 hrs by LC-MS/MS analysis; type: ADME, organism-based; settings: in vivo; procedure, shortened: as §2
THP-1 [15] = experiment: Cytotoxicity against human THP-1 cells assessed as reduction in cell viability at 50 uM incubated for 24 hrs by CCK8 assay; type: cell-based; settings: thp-1, 24 h
THP-1 [16] = experiment: Antiinflammatory activity against LPS-induced human THP-1 cells assessed as inhibition of MCP-1 gene expression at 25 uM incubated for 18 hrs followed by LPS-stimulation and measured after 6 hrs by qRT-PCR analysis; type: functional, cell-based; settings: time 24.0 hrs
Procedure, shortened: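 THP-1 cells (1 per 48-well, 3*10⁵) differentiated with 100 nM PMA for 24 h, then washed with PBS. Compound at […] or 0.1% DMSO for 18 h, then 100 ng/ml LPS for 6 h. RNA extracted with TRIzol. MCP-1 mRNA by RT-qPCR, 2^-ΔΔCT method.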

[17] = Toxicity in C57BL/KsJ-db/db mouse assessed as effect on body weight at 50 mg/kg, po administered for 8 weeks; type: organism-based; settings: in vivo, 1344 h
Procedure, shortened: (§3)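 Male db/db mice, 6 weeks old, 10 per group, dosed 50 mg/kg by gavage daily for 8 weeks; vehicle 0.5% CMC-Na. Lean littermates received vehicle. Body weight recorded twice weekly; 6-h fasting tail glucose by glucometer weekly. OGTT on day 45: overnight fast, glucose 0.5 g/kg by gavage. ITT on day 51: 6-h fast, insulin 0.85 IU/kg ip. Glucose AUC calculated. Final serum taken after 6-h fast; HDL-C, LDL-C, TG, TCH and FABP4 measured by kits. Liver Akt and p-Akt(Ser473) by western blot.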

Mus musculus [18] = experiment: Antidiabetic activity in C57BL/KsJ-db/db mouse assessed as reduction in fasting blood glucose level at 50 mg/kg, po administered for 7 weeks; type: functional; settings: 1176 h; procedure, shortened: as §3
Mus musculus [19] = experiment: Antidiabetic activity in C57BL/KsJ-db/db mouse assessed as improvement in insulin resistance at 50 mg/kg, po administered for 51 days by insulin tolerance test; type: functional, organism-based; settings: time 51.0 day; procedure, shortened: as §3
Mus musculus [20] = experiment: In vivo activation of […] signaling in C57BL/KsJ-db/db mouse assessed as increase in Akt phosphorylation at Ser473 in liver at 50 mg/kg, po administered for 8 weeks by western blot analysis; type: functional, organism-based; procedure, shortened: as §3
Mus musculus [21] = experiment: Improvement in lipid homeostasis in C57BL/KsJ-db/db mouse assessed as increase in high density cholesterol level in serum at 50 mg/kg, po administered for 8 weeks; type: functional, organism-based; procedure, shortened: as §3
Mus musculus [22] = experiment: Improvement in lipid homeostasis in C57BL/KsJ-db/db mouse assessed as effect on triglyceride level in serum at 50 mg/kg, po administered for 8 weeks; type: functional, organism-based; procedure, shortened: as §3
Mus musculus [23] = experiment: Reduction in FABP4 level in serum of C57BL/KsJ-db/db mouse at 50 mg/kg, po administered for 8 weeks; type: functional, organism-based; procedure, shortened: as §3
3T3-L1 [24] = experiment: Inhibition of FABP4 secretion in mouse 3T3-L1 cells assessed as reduction in FABP4 level in conditioned medium at 50 uM incubated for 24 hrs by immunoblotting analysis; type: functional, cell-based
Procedure, shortened: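 Mature 3T3-L1 adipocytes starved for 6 h in DMEM with 0.5% BSA, then treated with compound at […] for 24 h. Conditioned medium ultrafiltered; lysate and medium protein measured by BCA. FABP4 immunoblotted with GAPDH, ECL detection, densitometry. Three independent experiments.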

3T3-L1 [25] = experiment: Anti-lipolytic activity in mouse 3T3-L1 cells assessed as inhibition of forskolin-stimulated glycerol release at 80 uM preincubated for 24 hrs followed by forskolin stimulation for 1 hr; type: functional, cell-based; settings: time 25.0 hrs
[26] = target: T1, Fatty acid-binding protein, adipocyte; experiment: Binding affinity to FABP4 (unknown origin) by microscale thermophoresis analysis
Target sequence in this assay (P15090 whole entry): as the sequence (P15090 whole entry) above

[27] = target: T2, Fatty acid-binding protein 5; experiment: Binding affinity to FABP5 (unknown origin) by microscale thermophoresis analysis
3T3-L1 [28] = experiment: Cytotoxicity against mouse 3T3-L1 cells assessed as reduction in cell viability at 100 uM incubated for 24 hrs by CCK8 assay; type: cell-based; settings: 3t3-l1, 24 h
Mus musculus [29] = experiment: Antidiabetic activity in C57BL/KsJ-db/db mouse assessed as improvement in glucose metabolism at 50 mg/kg, po administered for 45 days by oral glucose tolerance test; type: functional, organism-based; settings: time 45.0 day; procedure, shortened: as §3
Mus musculus [30] = experiment: Improvement in lipid homeostasis in C57BL/KsJ-db/db mouse assessed as effect on total cholesterol level in serum at 50 mg/kg, po administered for 8 weeks; type: functional, organism-based; procedure, shortened: as §3

inhibition [1]: 94%
IC50 [2]: 3.78 µM
IC50 [3]: 5.72 µM
IC50 [4]: 84.4 µM
Ratio IC50 (Homo sapiens [5]): 22.3
Ratio IC50 (Homo sapiens [6]): 14.7
half-life at 0.1 µM [7]: 1.47 h
half-life [8]: 6.04 h
half-life [9]: 1.78 h
Cmax [10]: 478 ng/mL
AUC at 24 h [11]: 1740 ng·h/mL
AUC at 24 h [12]: 1940 ng·h/mL
clearance [13]: 8.56 mL/min/kg
bioavailability [14]: 29.9%
Kd [26]: 3.14 µM
Kd [27]: 14.1 µM
SMILES: COc1c(-c2ccc(F)cc2C)cc(S(=O)(=O)Nc2ccc(F)c(CC(=O)O)c2)c2ccccc12
Activity (THP-1 [15]): Non-Toxic
Activity (THP-1 [16]): Active
Activity [17]: Non-Toxic
inhibition in vivo at 50 mg/kg (Mus musculus [18]): 28.1%
Activity (Mus musculus [19]): Active
Activity (Mus musculus [20]): Active
Activity (Mus musculus [21]): Active
Activity (Mus musculus [22]): inactive
inhibition (Mus musculus [23]): Active
inhibition (3T3-L1 [24]): Active
Activity (3T3-L1 [25]): Active
Activity (3T3-L1 [28]): Non-Toxic
Activity (Mus musculus [29]): Active
Activity (Mus musculus [30]): inactive
